In ChEMBL document CHEMBL1123708, “Resolved cis- and trans-2-amino-5-methoxy-1-methyltetralins: central dopamine receptor agonists and antagonists” (1987):

Experiments:
Rattus norvegicus [1] = test: Locomotory activity was determined in non pretreated rats at a dose of 3.2 umol/kg by subcutaneous administration; type: functional
Procedure, shortened: (§1)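 Untreated rats received test drug sc 5 min before a 30-min session in photocell motility meters, with accumulated counts recorded. Activity is expressed as percent of saline controls, mean ± SEM, n = 3-5. Gross behaviour was observed through a semitransparent mirror. Differences from saline controls were assessed by Student's t test.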

[2] = target: T1, Dopamine receptor (Rattus norvegicus) (UniProt P25115+P19020+P30729+P18901+P61169); test: Ability to displace the Dopamine receptor agonist DiPr-5,6-ADTN from rat striatal binding sites in vivo at a dose of 52 uM/kg by subcutaneous administration; type: organism-based
Rattus norvegicus [3] = test: In vivo DOPA accumulation in non pre-treated rat striatal system following s.c. administration.; type: functional; settings: sc
Procedure, shortened: (§2)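 Rats without pretreatment received test drug sc 65 min and NSD 1015 (100 mg/kg ip) 30 min before death, with saline controls. DOPA was measured in limbic or striatal tissue. Dose for half-maximal change was estimated from 4-5-dose curves (n = 3-5), maximal level as % of control.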

Rattus norvegicus [4] = test: Induced locomotor stimulation in non pre-treated rats by 13 umol/kg s.c. administration.; type: functional
Rattus norvegicus [5] = test: Change in rectal temperature induced by DiPr-5,6-ADTN at a dose of 52 umol/kg of compound by subcutaneous administration; type: functional
Procedure, shortened: (§3)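 Rats received DiPr-5,6-ADTN (0.25 μmol/kg sc) 100 min and test compound sc 40 min before death. Rectal temperature change (°C) was recorded between 60 and 100 min after DiPr-5,6-ADTN. Values are mean ± SEM, n = 4, with Student's t test vs DiPr-5,6-ADTN alone.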

Rattus norvegicus [6] = test: Induced locomotor stimulation was determined in non pretreated rats at a dose of 52 umol/kg by subcutaneous administration; type: functional; procedure, shortened: as §1
[7] = target: T1, Dopamine receptor (Rattus norvegicus); test: In vivo displacement of DiPr-5,6-ADTN from Dopamine receptors in rat striatum; type: organism-based
Rattus norvegicus [8] = test: Induced locomotor stimulation in non pre-treated rats by 52 umol/kg s.c. administration.; type: functional
Rattus norvegicus [9] = test: In vivo DOPA accumulation in non pre-treated rat limbic system following s.c. administration.; type: functional; settings: sc; procedure, shortened: as §2
Rattus norvegicus [10] = test: Change in rectal temperature induced by DiPr-5,6-ADTN at a dose of 13 umol/kg of compound by subcutaneous administration; type: functional; procedure, shortened: as §3
Rattus norvegicus [11] = test: In vivo DOPA accumulation in reserpine pretreated rat limbic system by subcutaneous administration; type: functional; settings: sc
Procedure, shortened: (§4)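 Rats received reserpine (5 mg/kg sc) 18 h, test drug sc 60 min and NSD 1015 (100 mg/kg ip) 30 min before death, with saline controls. Limbic or striatal DOPA was measured. Dose for half-maximal decrease was estimated from 4-7-dose curves (n = 3-5), minimal level as % of control.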

Rattus norvegicus [12] = test: Locomotory activity was determined in non pretreated rats at a dose of 0.32 umol/kg by subcutaneous administration; type: functional; procedure, shortened: as §1
Rattus norvegicus [13] = test: Locomotory activity was determined in reserpine pretreated rats at a dose of 3.2 umol/kg by subcutaneous administration. Value is the accumulation counts/30 min; type: functional
Procedure, shortened: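 Rats were given reserpine 5 mg/kg sc 18 h beforehand, then test drug sc immediately before the activity session. Motor activity was recorded by photocells in motility meters as accumulated counts over 30 min, mean ± SEM, n = 3-4. Gross behaviour was watched for signs of stimulation. Reserpine-only controls were included.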

Rattus norvegicus [14] = test: In vivo DOPA accumulation in reserpine pretreated rat striatum system by subcutaneous administration; type: functional; settings: sc; procedure, shortened: as §4
Rattus norvegicus [15] = test: Locomotory activity was determined in non pretreated rats at a dose of 13.4 umol/kg by subcutaneous administration; type: functional; procedure, shortened: as §1
Rattus norvegicus [16] = test: Change in rectal temperature induced by DiPr-5,6-ADTN at a dose of 40 umol/kg of compound by subcutaneous administration; type: functional; procedure, shortened: as §3
[17] = target: T1, Dopamine receptor (Rattus norvegicus); test: Ability to displace the Dopamine receptor agonist DiPr-5,6-ADTN from rat striatal binding sites in vivo at a dose of 10 uM/kg by subcutaneous administration; type: organism-based
[18] = target: T1, Dopamine receptor (Rattus norvegicus); test: Ability to displace the DA receptor agonist DiPr-5,6-ADTN from rat striatal binding sites in vivo at a dose of 40 uM/kg by subcutaneous administration; type: organism-based
Rattus norvegicus [19] = test: Change in rectal temperature induced by DiPr-5,6-ADTN at a dose of 10 umol/kg of compound by subcutaneous administration; type: functional; procedure, shortened: as §3
Rattus norvegicus [20] = test: ((+)-UH-232) induced locomotor stimulation was determined in non pretreated rats at a dose of 52 umol/kg by subcutaneous administration; type: functional
Rattus norvegicus [21] = test: ((+)-UH-232) induced locomotor stimulation was determined in non pretreated rats at a dose of 204 umol/kg by subcutaneous administration; type: functional
[22] = target: T1, Dopamine receptor (Rattus norvegicus); test: Ability to displace the Dopamine receptor agonist DiPr-5,6-ADTN from rat striatal binding sites in vivo at a dose of 52 umol/kg by subcutaneous administration; type: organism-based
Rattus norvegicus [23] = test: Change in rectal temperature induced by DiPr-5,6-ADTN at a dose of 204 umol/kg of compound by subcutaneous administration; type: functional; procedure, shortened: as §3
Rattus norvegicus [24] = test: Induced locomotor stimulation was determined in non pretreated rats at a dose of 13 umol/kg by subcutaneous administration; type: functional
Rattus norvegicus [25] = test: Induced locomotor stimulation was determined in non pretreated rats at a dose of 3.2 umol/kg by subcutaneous administration; type: functional; procedure, shortened: as §1
Rattus norvegicus [26] = test: Change in rectal temperature induced by DiPr-5,6-ADTN at a dose of 13 subcutaneous administration; type: functional; procedure, shortened: as §3
Rattus norvegicus [27] = test: Change in rectal temperature induced by DiPr-5,6-ADTN at a dose of 3.2 umol/kg of compound by subcutaneous administration; type: functional; procedure, shortened: as §3
Rattus norvegicus [28] = test: ((+)-UH-232) induced locomotor stimulation was determined in non pretreated rats at a dose of 13 umol/kg by subcutaneous administration; type: functional
Rattus norvegicus [29] = test: Locomotory activity was determined in non pretreated rats at a dose of 52 umol/kg by subcutaneous administration; type: functional; procedure, shortened: as §1
[30] = target: T1, Dopamine receptor (Rattus norvegicus); test: Ability to displace the Dopamine receptor agonist DiPr-5,6-ADTN from rat striatal binding sites in vivo at a dose of 13 umol/kg by subcutaneous administration; type: organism-based

| SMILES | Activity (Rattus norvegicus [1]) | ED50 (Rattus norvegicus [3]) | Binding [7] | Activity (Rattus norvegicus [8]) | ED50 (Rattus norvegicus [9]) | ED50 (Rattus norvegicus [11]) | Activity (Rattus norvegicus [13]) | ED50 (Rattus norvegicus [14]) | Temperature (Rattus norvegicus [5]) | Activity (Rattus norvegicus [20]) | Binding [22] | also measured |
| --- | --- | --- | --- | --- | --- | --- | --- | --- | --- | --- | --- | --- |
| CCN(CC)[C@@H]1CCc2c(OC)cccc2[C@@H]1C | 100% | 2.9 µmol/kg | 44% | 46% | 5.5 µmol/kg |  |  |  |  |  |  | Binding [2]: 28%; Activity (Rattus norvegicus [4]): 40%; Body temp change (Rattus norvegicus [5]): 1.4 °C; Activity (Rattus norvegicus [6]): 14%; Body temp change (Rattus norvegicus [10]): 1.2 °C |
| CN1CCc2cccc3c2[C@H]1Cc1ccc(O)c(O)c1-3 [APOMORPHINE] | 277% |  |  |  |  | 0.041 µmol/kg | 366 counts/30 min | 0.044 µmol/kg |  |  |  | Activity (Rattus norvegicus [12]): 52% |
| CCCN(CCC)[C@H]1CCc2c(O)cccc2[C@H]1C | 65% | 0.84 µmol/kg |  |  | 0.84 µmol/kg | 0.3 µmol/kg | 121 counts/30 min | 0.34 µmol/kg |  |  |  | Activity (Rattus norvegicus [15]): 171%; Body temp change (Rattus norvegicus [16]): -0.2 °C; Binding [17]: 90%; Binding [18]: 37%; Body temp change (Rattus norvegicus [19]): 0.1 °C |
| CCCN[C@@H]1CCc2c(OC)cccc2[C@@H]1C | 132% | 4.4 µmol/kg | 85% | 159% | 4.6 µmol/kg |  |  |  | 1.05 °C | 54% | 41% | Activity (Rattus norvegicus [21]): 29%; Temperature (Rattus norvegicus [23]): 0.47 °C; Temperature (Rattus norvegicus [10]): 1.3 °C; Activity (Rattus norvegicus [24]): 95% |
| COc1cccc2c1CC[C@@H](N(C)C)[C@H]2C | 100% | 2.9 µmol/kg | 60% |  | 2.2 µmol/kg |  |  |  | 0.28 °C | 8% | 14% | Activity (Rattus norvegicus [25]): 62%; Temperature (Rattus norvegicus [26]): 1.6 °C; Temperature (Rattus norvegicus [27]): -0.15 °C; Activity (Rattus norvegicus [28]): 15%; Activity (Rattus norvegicus [29]): 9%; Binding [30]: 40% |
